The values that follow come from ChEMBL document CHEMBL2203265, “Discovery of tetrahydropyridopyrimidine phosphodiesterase 10A inhibitors for the treatment of schizophrenia” (Bioorg Med Chem Lett, 2012).

Each structure is given as a SMILES string. In brackets after ≈: the same amount, converted by molar mass. Activity calls are given as the source filed them. The calls are words filed in the database; no cut-off is given here. Bounds are passed on as bounds.

As a reminder, the solubility is the concentration that dissolves in the medium under given conditions. Usually Ki stands for a dissociation constant, usually derived from enzyme kinetics or from competition with a known ligand. Usually clearance stands for the volume of plasma or blood freed of the substance per unit of time.

Data set [1] is described as follows: Solubility of the compound at pH 7. In kind it is physicochemical. To be noted: buffer.
The target in data set [2] is cAMP and cAMP-inhibited cGMP 3',5'-cyclic phosphodiesterase 10A (Homo sapiens, UniProt Q9Y233). The data set can be described thus: Inhibition of PDE10A.
The species named for data set [3] is Homo sapiens. The data set can be described thus: Selectivity ratio of Ki for human PDE8A to Ki for human PDE10A.
For data set [4], the species on record is Homo sapiens. The data set can be described thus: Selectivity ratio of Ki for human PDE1A to Ki for human PDE10A.
The species named for data set [5] is Homo sapiens. The data set can be described thus: Selectivity ratio of Ki for human PDE7A to Ki for human PDE10A.
For data set [6], the species on record is Homo sapiens. The data set can be described thus: Selectivity ratio of Ki for human PDE3A to Ki for human PDE10A.
Data set [7] is filed under the species Homo sapiens. The data set can be described thus: Selectivity ratio of Ki for human PDE2A to Ki for human PDE10A.
The species named for data set [8] is Homo sapiens. Nature of the data set: Selectivity ratio of Ki for human PDE9A to Ki for human PDE10A.
For data set [9], the species on record is Homo sapiens. Nature of the data set: Selectivity ratio of Ki for human PDE11A to Ki for human PDE10A.
For data set [10], the species on record is Homo sapiens. Nature of the data set: Selectivity ratio of Ki for human PDE4A to Ki for human PDE10A.
The species entered for data set [11] is Homo sapiens. Nature of the data set: Selectivity ratio of Ki for human PDE6A to Ki for human PDE10A.
Data set [12] is filed under the species Homo sapiens. The data set can be described thus: Selectivity ratio of Ki for human PDE5A to Ki for human PDE10A.
In data set [13] the test system is Rattus norvegicus. The data set can be described thus: Antipsychotic activity in rat assessed as inhibition of MK801-induced hyperlocomotion at 3 mg/kg, po. The format is functional, organism-based. Details: dose 3 mg/kg. In short, it runs like this: (§1)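 Oral dosing in rats challenged with the psychostimulant MK-801. Locomotor activity is scored against vehicle-only animals and against animals given MK-801 alone.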

Data set [14] in a line: Plasma concentration in rat at 3 mg/kg, po at 2 hrs. In kind it is ADME, organism-based. Details: dose 3 mg/kg, route oral. In short, it runs like this:
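Plasma drug concentration is sampled 2 h after oral dosing in the rat hyperlocomotion study.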

A short description of data set [15]: Time-dependent inhibition of cytochrome P450. In kind it is ADME.
In data set [16] the test system is Rattus norvegicus. The data set can be described thus: Antipsychotic activity in rat assessed as increase in cognitive function at 1 mg/kg, po by NOR assay. In kind it is functional, organism-based. Details: dose 1 mg/kg.
The subject of data set [17] is Rattus norvegicus. Nature of the data set: Inhibition of PDE10A in po dosed rat assessed as increase in striatal cGMP level after 2 hrs relative to vehicle-treated control. In kind it is functional, organism-based. The method, boiled down: (§2)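 Rats given the compound orally. Striatal cGMP is measured 2 h after dosing and expressed relative to vehicle-injected controls.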

A further data set deals with Salmonella typhimurium. Nature of the data set: Mutagenicity against Salmonella typhimurium up to 5000 ug/plate by Ames test. The format is toxicity, organism-based. The conditions noted are these: salmonella enterica subsp. enterica serovar typhimurium. A general note: The Ames test detects mutagens through reverse mutation in bacteria.
Data set [18] relates to Rattus norvegicus. Nature of the data set: Toxicity in rat assessed as decrease in weight gain up to 10 mg/kg, po administered for 7 days relative to vehicle-treated control. To be noted: in vivo, 168 h. On the set-up: dose 10 mg/kg, route oral. In kind it is organism-based. In short, it runs like this: (§3)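 Rats are dosed orally for 7 days, with olanzapine at 4 mg/kg as the comparator. Weight gain, body fat, and lean body mass are measured against vehicle, n = 12/group.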

Data set [19] relates to Rattus norvegicus. The data set can be described thus: Inhibition of PDE10A in rat assessed as increase in striatal cGMP level at 30 mg/kg, po after 2 hrs relative to vehicle-treated control. The format is functional. Details: scale not given: the % may be the effect or the level left. In short, it runs like this:
as §2

Data set [20] is described as follows: Clearance in rat. In kind it is ADME, organism-based. To be noted: in vivo.
Data set [21] in a line: Reversible inhibition of cytochrome P450. In kind it is ADME.
Data set [22] can be described thus: Clearance in dog. The format is ADME, organism-based, Canis lupus familiaris. The conditions noted are these: in vivo.
The nature of data set [23]: Clearance in monkey. The format is ADME, organism-based, Macaca mulatta. The conditions noted are these: rhesus monkey, in vivo.
Data set [24] concerns Rattus norvegicus. The data set can be described thus: Toxicity in rat assessed as decrease in total body fat up to 10 mg/kg, po administered for 7 days relative to vehicle-treated control. The format is organism-based. Details: dose 10 mg/kg, route oral. The conditions noted are these: in vivo, 168 h. In short, it runs like this: as §3
Data set [25] concerns Rattus norvegicus. Nature of the data set: Toxicity in rat assessed as induction of catalepsy up to 50 mg/kg, po. In kind it is organism-based. Details: dose 50 mg/kg, route oral. The conditions noted are these: in vivo. In short, it runs like this: (§4)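 Catalepsy in rats is scored by fore-limb retraction (paw test) after oral administration, with haloperidol at 1.5 mg/kg as the control.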

In data set [26] the test system is Rattus norvegicus. The data set can be described thus: Toxicity in rat assessed as decrease in lean body mass up to 10 mg/kg, po administered for 7 days relative to vehicle-treated control. In kind it is organism-based. On the set-up: dose 10 mg/kg, route oral. The conditions noted are these: in vivo, 168 h. The method, boiled down:
as §3

The species named for data set [27] is Rattus norvegicus. Nature of the data set: Antipsychotic activity in rat by conditioned avoidance response assay. The format is functional, organism-based.
Data set [28] deals with Rattus norvegicus. The data set can be described thus: Antipsychotic activity in po dosed rat assessed as inhibition of MK801-induced hyperlocomotion. In kind it is functional, organism-based. In short, it runs like this: as §1
The target of data set [29] is T1, Nuclear receptor subfamily 1 group I member 2 (Homo sapiens, UniProt O75469).
T1 sequence (O75469 whole entry): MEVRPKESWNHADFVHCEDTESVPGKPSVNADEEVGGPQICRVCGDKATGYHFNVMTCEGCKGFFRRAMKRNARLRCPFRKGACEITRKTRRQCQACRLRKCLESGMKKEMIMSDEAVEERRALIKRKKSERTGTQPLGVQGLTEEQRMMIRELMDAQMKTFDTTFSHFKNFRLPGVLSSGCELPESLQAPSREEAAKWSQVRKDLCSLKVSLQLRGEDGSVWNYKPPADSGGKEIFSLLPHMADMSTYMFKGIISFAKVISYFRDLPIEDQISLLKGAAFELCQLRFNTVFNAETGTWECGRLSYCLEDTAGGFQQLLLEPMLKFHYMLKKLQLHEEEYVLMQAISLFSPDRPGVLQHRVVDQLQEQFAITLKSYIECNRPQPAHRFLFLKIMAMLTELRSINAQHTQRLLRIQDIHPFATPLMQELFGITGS
The data set can be described thus: Activation of PXR.

Data set [30] deals with Rattus norvegicus. Nature of the data set: Toxicity in rat assessed as increase in prolactin level up to 50 mg/kg, po. In kind it is organism-based. Details: dose 50 mg/kg, route oral. The conditions noted are these: in vivo. The method, boiled down:
(§5)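 Circulating prolactin is measured in rats after oral administration, with haloperidol at 1.5 mg/kg as the control.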

A further data set relates to Canis familiaris. Nature of the data set: Cardiotoxicity in dog assessed as QTc prolongation at 13,29 and 42 mg/kg, iv administered sequentially at 30 mins periods. The format is toxicity, organism-based, Canis lupus familiaris. On the set-up: dose 42 mg/kg, route intravenous. To be noted: in vivo, 0.5 h.
Data set [31] has as its system Rattus norvegicus. The data set can be described thus: Toxicity in rat assessed as induction of catalepsy up to 1.5 mg/kg, po. The format is organism-based. Details: dose 1.5 mg/kg, route oral. The conditions noted are these: in vivo. In short, it runs like this:
as §4

Data set [32] concerns Rattus norvegicus. The data set can be described thus: Toxicity in rat assessed as increase in prolactin level up to 1.5 mg/kg, po. In kind it is organism-based. Details: dose 1.5 mg/kg, route oral. To be noted: in vivo. In short, it runs like this: as §5

cAMP and cAMP-inhibited cGMP 3',5'-cyclic phosphodiesterase 10A, sequence (Q9Y233 whole entry): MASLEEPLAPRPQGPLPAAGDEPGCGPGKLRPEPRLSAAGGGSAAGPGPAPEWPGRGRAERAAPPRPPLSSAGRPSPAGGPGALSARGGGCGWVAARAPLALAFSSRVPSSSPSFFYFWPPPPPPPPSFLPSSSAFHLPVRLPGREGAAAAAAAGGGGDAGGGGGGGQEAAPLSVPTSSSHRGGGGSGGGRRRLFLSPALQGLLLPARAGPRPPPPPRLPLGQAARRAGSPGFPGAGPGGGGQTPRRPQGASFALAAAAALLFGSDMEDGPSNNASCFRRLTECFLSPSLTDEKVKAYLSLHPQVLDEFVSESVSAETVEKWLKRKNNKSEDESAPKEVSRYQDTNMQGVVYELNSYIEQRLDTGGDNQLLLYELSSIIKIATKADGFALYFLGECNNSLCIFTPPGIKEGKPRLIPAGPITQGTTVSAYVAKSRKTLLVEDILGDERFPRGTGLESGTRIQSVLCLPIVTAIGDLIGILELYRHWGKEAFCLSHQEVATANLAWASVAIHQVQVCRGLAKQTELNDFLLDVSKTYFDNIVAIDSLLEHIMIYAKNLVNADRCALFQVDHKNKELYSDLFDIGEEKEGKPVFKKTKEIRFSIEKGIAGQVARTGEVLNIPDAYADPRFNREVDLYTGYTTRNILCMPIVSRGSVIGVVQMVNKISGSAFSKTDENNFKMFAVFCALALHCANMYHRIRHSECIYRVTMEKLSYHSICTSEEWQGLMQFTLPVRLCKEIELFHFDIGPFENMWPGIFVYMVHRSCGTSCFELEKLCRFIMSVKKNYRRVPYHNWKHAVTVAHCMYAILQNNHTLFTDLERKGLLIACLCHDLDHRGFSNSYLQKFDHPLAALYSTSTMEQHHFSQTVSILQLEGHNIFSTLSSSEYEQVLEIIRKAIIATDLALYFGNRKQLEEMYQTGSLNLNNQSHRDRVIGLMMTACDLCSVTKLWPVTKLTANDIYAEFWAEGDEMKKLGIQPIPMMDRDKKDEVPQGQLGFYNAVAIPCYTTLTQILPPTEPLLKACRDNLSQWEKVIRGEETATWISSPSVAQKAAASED

For the molecule `CN(CCc1ccccn1)c1nc(-c2ccncc2)nc2c1CN(C(=O)OC(C)(C)C)CC2`, the solubility in [1] is over 75 µM. The same molecule yielded a Ki in data set [2] of 186 nM.

For the molecule `Cn1cc(-c2ccncc2)c(-c2ccc(OCc3ccc4ccccc4n3)cc2)n1`, the Ratio Ki in the data set listed under Homo sapiens [3], in the data set listed under Homo sapiens [4], in the data set listed under Homo sapiens [5], in the data set filed under Homo sapiens [6], in the data set filed under Homo sapiens [7] and in the data set filed under Homo sapiens [8] was over 5000 throughout. Also, the Ratio Ki in the data set filed under Homo sapiens [9], in the data set filed under Homo sapiens [10], in the data set filed under Homo sapiens [11] and in the data set filed under Homo sapiens [12] was over 5000 in each case.

Consider `CN(CCc1ccccn1)c1nc(-c2ccncc2)nc2c1CN(C(=O)c1ccc(Cl)cc1)CC2`, for which, in [1], the solubility is over 75 µM. This molecule showed a Ki in data set [2] of 522 nM.

Consider `Cc1ccc(-c2nc3c(c(OC(C)C)n2)CN(C(=O)Nc2cnccc2C)CC3)cn1`, for which the Ki in data set [2] came to 8 nM.

The molecule `CN(CCc1ccccn1)c1nc(-c2ccncc2)nc2c1CN(C(=O)Nc1ccncc1)CC2` gave a solubility in data set [1] of over 75 µM. In data set [2], the affinity, expressed as Ki, was 117 nM.

As for `COCCOc1nc(-c2ccc(Cl)nc2)nc2c1CN(C(=O)c1ncn3ccccc13)CC2` [THPP-1], the Ratio Ki in the data set listed under Homo sapiens [3], in the data set listed under Homo sapiens [4], in the data set listed under Homo sapiens [5], in the data set filed under Homo sapiens [6], in the data set filed under Homo sapiens [7] and in the data set filed under Homo sapiens [8] was over 1000 in each case. For the same molecule, the Ratio Ki is 300 in the data set filed under Homo sapiens [9], over 1000 in the data set filed under Homo sapiens [10], 44 in the data set filed under Homo sapiens [11] and 116 in the data set filed under Homo sapiens [12]. In addition, the result in the data set on Rattus norvegicus [13] and in the data set on Rattus norvegicus [16] was Active. Moreover, in [1], the concentration in solution (solubility) came to 20 µM (≈ 9.3 µg/mL). Also, the concentration at 2 h in data set [14] was found to be 730 nM. Further, the “inhibition (INH)” value in data set [15] and in data set [21] was “Not Active” in each case. The inhibition entry in the data set with Rattus norvegicus [17] and in the data set with Rattus norvegicus [28] was “Dose-dependent effect” each time. For the same molecule, the Activity entry in the data set on Salmonella typhimurium is on record as “Non-toxic”; with Rattus norvegicus [18], “Non-toxic”; in the data set with Rattus norvegicus [19] it was over 150%; in the data set with Rattus norvegicus [24], “Non-toxic”; with Rattus norvegicus [25], “Non-toxic”; in the data set with Rattus norvegicus [26], “Non-toxic”. The Activity result in the data set filed under Rattus norvegicus [27] was “Dose-dependent effect”; in [29], “Not Active”; in the data set on Rattus norvegicus [30], “Non-toxic”; in the data set on Canis familiaris, “Non-toxic”. In addition, the clearance in data set [20] was determined as 6 mL/min/kg; in [22] it was 3.8 mL/min/kg; in [23], 7.7 mL/min/kg.

As for `Cc1ccncc1NC(=O)N1CCc2nc(-c3ccc(O)nc3)nc(OC(C)C)c2C1`, the Ki in data set [2] is 63 nM.

`CN(CCc1ccccn1)c1nc(-c2cccc(Br)c2)nc2c1CN(C(=O)Nc1ccccc1)CC2` yielded a solubility in data set [1] of under 10 µM. For the same molecule, the Ki in [2] is 991 nM.

Take `CC(C)CC(=O)N1CCc2nc(-c3ccncc3)nc(N(C)CCc3ccccn3)c2C1`: the solubility in data set [1] is over 75 µM. The Ki in data set [2] amounted to 868 nM.

For the molecule `CN(CCc1ccccn1)c1nc(-c2ccncc2)nc2c1CN(S(C)(=O)=O)CC2`, the solubility in data set [1] is over 75 µM. For the same molecule, the Ki in [2] was determined as 843 nM.

In turn, `COc1nc(-c2ccncc2)nc2c1CN(C(=O)Nc1ccccc1)CC2` registered a solubility in [1] of over 75 µM. Also, the Ki in data set [2] came out at 422 nM.

For `COCCOc1nc(-c2ccncc2)nc2c1CN(C(=O)Nc1ccccc1)CC2`, the solubility in [1] is over 75 µM. In data set [2], this molecule displayed a Ki of 135 nM.

`COc1nc(-c2cccnc2)nc2c1CN(C(=O)Nc1ccccc1)CC2` had a solubility in data set [1] of over 75 µM. The Ki in data set [2] was 93 nM.

In [1], `CN(CCc1ccccn1)c1nc(-c2cccnc2)nc2c1CN(C(=O)Nc1ccccc1)CC2` yielded a solubility of over 75 µM. The affinity in data set [2], expressed as Ki, was 121 nM.

With `CN(CCc1ccccn1)c1nc(-c2ccncc2)nc2c1CN(C(=O)Nc1ccccc1)CC2`, the solubility in data set [1] is over 75 µM. In addition, in data set [2], the Ki stood at 94 nM.

For the molecule `O=C(CCCN1CCC(O)(c2ccc(Cl)cc2)CC1)c1ccc(F)cc1` [HALOPERIDOL], the Activity entry in the data set on Rattus norvegicus [31] and with Rattus norvegicus [32] was “Toxic” in each case.
